The results in this text go back to ChEMBL document CHEMBL1129430, “Synthesis and transporter binding properties of 3 beta-(4'-alkyl-, 4'-alkenyl-, and 4'-alkynylphenyl)nortropane-2 beta-carboxylic acid methyl esters: serotonin transporter selective analogs” (J Med Chem, 1996).

Molecules are shown by their SMILES.

Test [1] concerns the target Norepinephrine transporter (Rattus norvegicus, UniProt Q9WTR4). The test can be described thus: Inhibition of [3H]nisoxetine binding to the norepinephrine transporter in rat midbrain.
Test [2] addresses Monoamine transporters; serotonin & dopamine (Rattus norvegicus) (UniProt P31652+P23977). The test can be described thus: Selectivity for dopamine and serotonin transporters. The format is protein assay.
Test [3] has as its target Monoamine transporters; Norepinephrine & serotonin (Rattus norvegicus) (UniProt P31652+Q9WTR4). The test can be described thus: Selectivity for norepinephrine and serotonin transporters. The format is protein assay. In short, it runs like this:
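The NE/5-HT IC50 ratio is derived from IC50 values from two binding assays in rat brain. One is [3H]nisoxetine binding in midbrain (NE transporter). The other is [3H]paroxetine binding in frontal cortex (5-HT transporter).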

Test [4] addresses Sodium-dependent dopamine transporter (Rattus norvegicus, UniProt P23977). Description: Inhibition of [3H]WIN-35428 binding to the dopamine transporter in rat striata.
The target in test [5] is Sodium-dependent serotonin transporter (Rattus norvegicus, UniProt P31652). The test can be described thus: Inhibition of [3H]paroxetine binding to serotonin transporter in rat frontal cortex. In kind it is tissue-based.
Sequence of Sodium-dependent serotonin transporter (P31652 whole entry): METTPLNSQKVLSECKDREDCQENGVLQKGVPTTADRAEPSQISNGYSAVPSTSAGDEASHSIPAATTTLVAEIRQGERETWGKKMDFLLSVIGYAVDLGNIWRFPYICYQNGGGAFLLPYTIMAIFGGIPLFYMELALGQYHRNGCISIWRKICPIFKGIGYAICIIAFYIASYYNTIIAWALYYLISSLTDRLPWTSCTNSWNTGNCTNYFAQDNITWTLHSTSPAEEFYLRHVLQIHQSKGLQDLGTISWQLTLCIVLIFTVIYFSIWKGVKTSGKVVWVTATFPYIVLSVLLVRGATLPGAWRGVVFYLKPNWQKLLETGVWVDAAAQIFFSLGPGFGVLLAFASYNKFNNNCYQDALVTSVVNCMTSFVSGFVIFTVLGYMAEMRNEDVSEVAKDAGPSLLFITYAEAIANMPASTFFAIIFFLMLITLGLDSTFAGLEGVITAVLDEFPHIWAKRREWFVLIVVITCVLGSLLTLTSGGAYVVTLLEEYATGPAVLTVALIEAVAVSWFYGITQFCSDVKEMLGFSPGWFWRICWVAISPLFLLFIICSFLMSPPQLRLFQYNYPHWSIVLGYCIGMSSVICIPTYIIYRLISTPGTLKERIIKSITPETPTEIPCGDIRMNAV

Sequence of Norepinephrine transporter (Q9WTR4 whole entry): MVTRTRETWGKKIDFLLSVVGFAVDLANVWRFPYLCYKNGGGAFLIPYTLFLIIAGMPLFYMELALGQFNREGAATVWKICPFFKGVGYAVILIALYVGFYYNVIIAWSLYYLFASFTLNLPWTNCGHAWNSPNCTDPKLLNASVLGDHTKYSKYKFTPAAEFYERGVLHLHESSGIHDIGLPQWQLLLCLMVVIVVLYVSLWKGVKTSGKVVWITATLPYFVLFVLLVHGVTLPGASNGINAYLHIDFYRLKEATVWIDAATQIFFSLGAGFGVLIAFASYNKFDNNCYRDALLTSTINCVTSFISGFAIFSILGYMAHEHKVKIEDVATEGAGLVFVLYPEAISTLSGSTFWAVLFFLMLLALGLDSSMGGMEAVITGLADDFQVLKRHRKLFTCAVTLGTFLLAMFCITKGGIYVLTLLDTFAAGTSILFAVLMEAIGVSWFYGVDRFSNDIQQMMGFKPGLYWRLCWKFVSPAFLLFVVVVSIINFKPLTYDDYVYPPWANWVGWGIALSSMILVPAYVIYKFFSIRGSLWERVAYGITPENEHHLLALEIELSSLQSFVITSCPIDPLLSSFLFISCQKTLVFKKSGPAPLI
Sequence of Sodium-dependent dopamine transporter (P23977 whole entry): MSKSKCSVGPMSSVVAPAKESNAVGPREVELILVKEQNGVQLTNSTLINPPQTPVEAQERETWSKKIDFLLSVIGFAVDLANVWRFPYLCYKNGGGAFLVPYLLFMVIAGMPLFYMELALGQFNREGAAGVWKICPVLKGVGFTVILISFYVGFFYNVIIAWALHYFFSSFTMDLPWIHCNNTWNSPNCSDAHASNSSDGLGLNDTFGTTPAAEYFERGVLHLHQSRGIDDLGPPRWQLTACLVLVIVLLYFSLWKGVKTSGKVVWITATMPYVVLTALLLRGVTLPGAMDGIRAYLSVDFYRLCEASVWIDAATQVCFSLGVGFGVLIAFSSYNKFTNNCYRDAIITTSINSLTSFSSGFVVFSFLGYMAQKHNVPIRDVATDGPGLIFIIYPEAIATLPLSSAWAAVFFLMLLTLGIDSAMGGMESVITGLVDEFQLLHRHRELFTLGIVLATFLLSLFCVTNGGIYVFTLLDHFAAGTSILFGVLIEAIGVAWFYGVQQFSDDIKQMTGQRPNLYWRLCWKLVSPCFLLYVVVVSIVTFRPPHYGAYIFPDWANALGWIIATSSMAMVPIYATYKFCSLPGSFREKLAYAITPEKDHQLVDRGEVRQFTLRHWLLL
Sequence of Monoamine transporters; serotonin & dopamine (Rattus norvegicus) (P23977 whole entry, looked up): as the sequence (P23977 whole entry) above
Sequence of Monoamine transporters; serotonin & dopamine (Rattus norvegicus) (P31652 whole entry, looked up): as the sequence (P31652 whole entry) above

Broadly, the IC50 is the concentration that inhibits the measured activity by half. Lower therefore signals greater potency. With `C/C=C\c1ccc(C2CC3CCC(C2C(=O)OC)N3C)cc1` (stereo not given), the IC50 in test [1] stood at 2800 nM; in test [4], 15 nM; in test [5] it was 7.09 nM. In addition, the Ratio amounted to 2.1 in test [2] and 395 in test [3].

Turning to `CC#Cc1ccc(C2CC3CCC(C2C(=O)OC)N3C)cc1` (stereo not given), the figures for the IC50 in test [1] and in test [4] were 820 nM and 2.37 nM, respectively. Further, the Ratio was found to be 0.15 in test [2] and 52 in test [3].

For the compound `C=CCc1ccc(C2CC3CCC(C2C(=O)OC)N3C)cc1` (stereo not given), the IC50 in test [1] was 2480 nM; in test [4] it was 32.8 nM; in test [5] it was 28.4 nM. Besides, the Ratio came to 1.16 in test [2] and 87 in test [3].

With `C=C(C)c1ccc(C2CC3CCC(N3)C2C(=O)OC)cc1` (stereo not given), the IC50 in test [1] was 144 nM; in test [4], 23 nM; in test [5] it was 0.6 nM. The Ratio in test [2] stood at 38; in test [3], 240.

`COC(=O)C1C2CCC(CC1c1ccc(C(C)C)cc1)N2` (stereo not given): the Ratio in test [3] came out at 21. The compound further came in with an IC50 in test [4] of 320 nM.

Regarding `C#Cc1ccc(C2CC3CCC(C2C(=O)OC)N3C)cc1` (stereo not given), the results for the IC50 in test [1], in test [4] and in test [5] were 83.2 nM, 1.2 nM and 4.4 nM, respectively. The Ratio was found to be 0.27 in test [2] and 19 in test [3].

`C=CCc1ccc(C2CC3CCC(N3)C2C(=O)OC)cc1` (stereo not given): the IC50 in test [1] was 89.7 nM; in test [4], 56.5 nM; in test [5], 6.2 nM. Also, the Ratio was 9.1 in test [2] and 15 in test [3].

Take `C/C=C\c1ccc(C2CC3CCC(N3)C2C(=O)OC)cc1` (cis isomer): the IC50 stood at 147 nM in test [1], 31.6 nM in test [4] and 1.15 nM in test [5]. For the same compound, the Ratio in test [2] was determined as 28; in test [3], 128.

In the case of `C=C(C)c1ccc(C2CC3CCC(C2C(=O)OC)N3C)cc1` (stereo not given), the IC50 in test [1] was 1330 nM; in test [4], 14.1 nM. Besides, the results for the Ratio in test [2] and in test [3] were 4.6 and 425, respectively.

Consider `C=Cc1ccc(C2CC3CCC(N3)C2C(=O)OC)cc1` (stereo not given), for which the IC50 in test [1] amounted to 14.9 nM; in test [4], 1.73 nM. Further, the Ratio in test [2] was 0.77; in test [3] it was 6.6.

In the case of `CCCc1ccc(C2CC3CCC(N3)C2C(=O)OC)cc1` (stereo not given), the IC50 in test [1] came to 532 nM; in test [4], 212 nM; in test [5], 26 nM. Moreover, the Ratio was 8.2 in test [2] and 21 in test [3].

As to `C/C=C/c1ccc(C2CC3CCC(N3)C2C(=O)OC)cc1` (trans isomer), the IC50 in test [1] was found to be 54 nM; in test [4] it was 28.6 nM; in test [5] it was 1.3 nM. In addition, the Ratio stood at 22 in test [2] and 42 in test [3].

For `C=Cc1ccc(C2CC3CCC(C2C(=O)OC)N3C)cc1` (stereo not given), the IC50 in test [1] was 78 nM; in test [4], 1.24 nM; in test [5], 9.5 nM. Further, the Ratio amounted to 0.13 in test [2] and 8.2 in test [3].

Turning to `CCc1ccc(C2CC3CCC(N3)C2C(=O)OC)cc1` (stereo not given), the results for the IC50 in test [1] and in test [4] were 122 nM and 49.9 nM, respectively. Besides, the Ratio was 6.1 in test [2] and 15 in test [3].

With `COC(=O)C1C(c2ccc(C(C)C)cc2)CC2CCC1N2C` (stereo not given), the results for the IC50 in test [1], in test [4] and in test [5] were 75000 nM, 597 nM and 191 nM, respectively. In addition, the figures for the Ratio in test [2] and in test [3] were 3.1 and 392, respectively.

On to `CCc1ccc(C2CC3CCC(C2C(=O)OC)N3C)cc1` (stereo not given), for which the IC50 in test [1] is 4030 nM; in test [4], 55 nM. Besides, the results for the Ratio in test [2] and in test [3] were 1.9 and 142, respectively.

As to `C/C=C/c1ccc(C2CC3CCC(C2C(=O)OC)N3C)cc1` (stereo not given), the values for the IC50 in test [1] and in test [4] were 1590 nM and 5.29 nM, respectively. Moreover, the Ratio in test [2] amounted to 0.46; in test [3], 140.

With `CCCc1ccc(C2CC3CCC(C2C(=O)OC)N3C)cc1` (stereo not given), the half-maximal inhibitory concentration (IC50) in test [1] came to 3920 nM; in test [4], 68.5 nM. Also, the Ratio in test [2] was 0.97; in test [3], 56.

On to `CC#Cc1ccc(C2CC3CCC(N3)C2C(=O)OC)cc1` (stereo not given), for which the half-maximal inhibitory concentration (IC50) in test [1] was found to be 116 nM; in test [4] it was 6.11 nM; in test [5], 3.16 nM. In addition, the Ratio in test [2] worked out at 1.93; in test [3], 37.

Take `COC(=O)[C@@H]1C2CCC(C[C@@H]1OC(=O)c1ccccc1)N2` (stereo not given in full): the IC50 was determined as 139 nM in test [1], 206 nM in test [4] and 127 nM in test [5]. Besides, the figures for the Ratio in test [2] and in test [3] were 1.6 and 1.1, respectively.

For the compound `C#Cc1ccc(C2CC3CCC(N3)C2C(=O)OC)cc1` (stereo not given), the IC50 in test [1] amounted to 21.8 nM; in test [4] it was 1.24 nM; in test [5], 1.59 nM. Besides, the Ratio is 0.78 in test [2] and 13.7 in test [3].
